Activity calls are given as the source filed them. The rule behind the calls is not given here.
How the values were obtained:
[1] = Octanol-water partition coefficient, logD of the compound in PBS at pH 7.4 by liquid chromatography based mass spectrometric analysis; type: physicochemical
Summary of the method: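 Shake-flask method: 3.0 mg compound dissolved in PBS-saturated n-octanol and rotated 24 h at room temperature. The octanol phase was then mixed with octanol-saturated PBS, rotated another 24 h and centrifuged. Both phases quantified by LC-MS against a standard curve, and log P = log(C octanol/C water).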

[2] = tested on: MDA-MB-231; experiment: Cytotoxicity against human MDA-MB-231 cells incubated for 72 hrs by MTT assay; type: functional, cell-based; conditions: MDA-MB-231, 72 h
Summary of the method: (§1)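 Cells seeded at 4000/well, incubated overnight, then exposed to a range of concentrations, or DMSO vehicle, for 72 h. MTT (5 mg/mL solution) added for 4 h and formazan dissolved in DMSO. Absorbance read at 570 nm, and IC50 derived from the curves. Tumor lines were grown in RPMI 1640; HUVEC, HaCaT and LO2 were grown in DMEM, each with 10% FBS at 37 °C and 5% CO2.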

[3] = tested on: HT-29; experiment: Cytotoxicity against human HT-29 cells incubated for 72 hrs by MTT assay; type: functional, cell-based; conditions: HT-29, 72 h; summary of the method: as §1
[4] = tested on: NCI-H460; experiment: Cytotoxicity against human NCI-H460 cells incubated for 72 hrs by MTT assay; type: functional, cell-based; conditions: NCI-H460, 72 h; summary of the method: as §1
[5] = Cytotoxicity against HUVEC incubated for 72 hrs by MTT assay; type: toxicity, cell-based; conditions: human, HUVEC cells; summary of the method: as §1
[6] = Cytotoxicity against human L02 cells incubated for 72 hrs by MTT assay; type: toxicity, cell-based; summary of the method: as §1
[7] = tested on: NCI-H1975; experiment: Cytotoxicity against Glut1 knocked down human NCI-H1975 cells transfected with KDV assessed as decrease in cell viability incubated for 72 hrs by MTT assay; type: functional, cell-based; conditions: NCI-H1975, 72 h
Summary of the method: (§2)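 Stable Glut-1 knockdown (KD1, KD2, vector KD V) or overexpression (OE, vector OE V) NCI-H1975 cells made by 12 h lentiviral infection, 72 h culture, then 14 days puromycin selection; Glut-1 confirmed by Western blot. Cells seeded at 4000/well overnight, dosed over a concentration range or DMSO for 72 h. MTT read at 570 nm; IC50 from ≥3 replicates.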

[8] = tested on: NCI-H1975; experiment: Cytotoxicity against Glut1 knocked down human NCI-H1975 cells transfected with KD1 assessed as decrease in cell viability incubated for 72 hrs by MTT assay; type: functional, cell-based; conditions: NCI-H1975, 72 h; summary of the method: as §2
[9] = tested on: NCI-H1975; experiment: Cytotoxicity against human NCI-H1975 cells transfected with OE V overexpressing Glut1assessed as decrease in cell viability incubated for 72 hrs by MTT assay; type: functional, cell-based; conditions: NCI-H1975, 72 h; summary of the method: as §2
[10] = tested on: NCI-H460; experiment: Induction of apoptosis in human NCI-H460 cells assessed as viable cells at 1 uM measured after 48 hrs by Annexin V-FITC/PI staining method (reference value: 86.7%); type: functional; conditions: read-out: Activity
[11] = tested on: NCI-H460; experiment: Induction of apoptosis in human NCI-H460 cells assessed as late apoptotic cells at 1 uM measured after 48 hrs by Annexin V-FITC/PI staining method (reference value: 8.47%); type: functional
[12] = tested on: NCI-H460; experiment: Induction of apoptosis in human NCI-H460 cells assessed as necrotic cells at 1 uM measured after 48 hrs by Annexin V-FITC/PI staining method (reference value: 1.62%); type: functional
[13] = tested on: NCI-H460; experiment: Induction of apoptosis in human NCI-H460 cells assessed as viable cells at 50 uM measured after 48 hrs by Annexin V-FITC/PI staining method (reference value: 86.7%); type: functional; conditions: read-out: Activity
[14] = tested on: NCI-H460; experiment: Induction of apoptosis in human NCI-H460 cells assessed as early apoptotic cells at 50 uM measured after 48 hrs by Annexin V-FITC/PI staining method (reference value: 3.26%); type: functional
[15] = tested on: NCI-H460; experiment: Induction of apoptosis in human NCI-H460 cells assessed as necrotic cells at 50 uM measured after 48 hrs by Annexin V-FITC/PI staining method (reference value: 1.62%); type: functional
[16] = tested on: NCI-H460; experiment: Induction of mitochondrial membrane potential loss in human NCI-H460 cells by flow cytometric analysis; type: functional, cell-based
Summary of the method: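 Treated NCI-H460 cells suspended in 1% BSA DPBS and stained with TMRE (from a 1 mM stock) for 20 min in the dark. Cells then washed and resuspended in 1% BSA DPBS. Relative TMRE fluorescence intensity taken as the readout of membrane potential.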

[17] = Stability in human serum measured upto 72 hrs by HPLC analysis; type: ADME, cell-free
Summary of the method: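 15 µM test agent incubated with human or mouse serum at 37 °C for 0, 0.5, 1, 8, 12, 18, 60 and 72 h. Samples stored at −80 °C, protein precipitated with 200 µL methanol, vortexed and sonicated 5 min. Intact agent and released triptolide measured by HPLC at 220 nm, in duplicate.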

[18] = AUC (0 to 3 hrs) in NCI-H1975 tumor bearing nude mouse model serum at 1 mg/kg, iv; type: ADME, organism-based; set-up: time < 3 hr, dose 1 mg/kg, route iv
[19] = Half life in NCI-H1975 tumor bearing nude mouse model serum at 1 mg/kg, iv; type: ADME, organism-based
[20] = Stability in NCI-H1975 tumor bearing nude mouse model plasma at 1 mg/kg, iv; type: ADME, organism-based; conditions: in vivo
[21] = Toxicity in BALB/c nude mouse xenografted with human NCI-H1975 cells assessed as reduction of cytoplasmic nuclei at 2 mg/kg administered ip, qd for 2 weeks; conditions: in vivo, 336 h
[22] = Toxicity in BALB/c nude mouse xenografted with human NCI-H1975 cells assessed as morphological changes in testis at 1 mg/kg administered ip, qd for 2 weeks; conditions: in vivo, 336 h
[23] = tested on: NCI-H1975 (Homo sapiens); experiment: Antineoplastic activity against human NCI-H1975 cells xenografted in BALB/c nude mouse assessed as tumor growth inhibition at 1 to 2 mg/kg, ip, qd for 2 weeks; conditions: dose 1-2 mg/kg
[24] = Toxicity in BALB/c nude mouse xenografted with human NCI-H1975 cells assessed as morphological change in heart at 1 to 2 mg/kg administered ip, qd for 2 weeks; conditions: in vivo, 336 h
[25] = Toxicity in BALB/c nude mouse xenografted with human NCI-H1975 cells assessed as morphological change in liver at 1 to 2 mg/kg administered ip, qd for 2 weeks; conditions: in vivo, 336 h
[26] = tested on: NCI-H1975; experiment: Antitumor activity against human NCI-H1975 cells xenografted in BALB/c nude mouse assessed as tumor growth inhibition at 1 mg/kg, ip, qd for 2 weeks relative to control; conditions: NCI-H1975, 336 h, read-out: TGI
[27] = tested on: NCI-H1975; experiment: Antitumor activity against human NCI-H1975 cells xenografted in BALB/c nude mouse assessed as tumor growth inhibition at 2 mg/kg, ip, qd for 2 weeks relative to control; conditions: NCI-H1975, 336 h, read-out: TGI
[28] = Toxicity in BALB/c nude mouse xenografted with human NCI-H1975 cells assessed as degeneration of inter tube connective tissue at 2 mg/kg administered ip, qd for 2 weeks; conditions: in vivo, 336 h

- logD [1]: -0.347
- Stability [17]: Stable
- AUC(0-t) at 3 h [18]: 83.6 µM·h
- half-life [19]: 19.2 min
- Stability [20]: Unstable
SMILES: CC(C)[C@]12O[C@H]1[C@@H]1O[C@]13[C@]1(O[C@H]1C[C@H]1C4=C(CC[C@@]13C)C(=O)OC4)[C@@H]2OC(=O)CCC(=O)O[C@H]1C(O)O[C@H](CO)[C@@H](O)[C@@H]1O (stereo partly drawn)
- IC50 [2]: 1970 nM
- IC50 [3]: 2190 nM
- IC50 [4]: 870 nM
- IC50 at 72 h [5]: 8550 nM
- IC50 at 72 h [6]: 1320 nM
- IC50 [7]: 2870 nM
- IC50 [8]: 7010 nM
- IC50 [9]: 5270 nM
- viability at 1 µM [10]: 84.6%
- Activity [11]: 7.68%
- Activity [12]: 0.85%
- viability at 50 µM [13]: 22.7%
- Activity [14]: 50.2%
- Activity [15]: 5.77%
- Activity [16]: Active
- Activity [21]: Toxic
- Activity [22]: Non-Toxic
- Activity [23]: Active
- Activity [24]: Non-Toxic
- Activity [25]: Non-Toxic
- inhibition in vivo at 1 mg/kg [26]: 75.4%
- inhibition in vivo at 2 mg/kg [27]: 90.4%
- Activity [28]: Toxic
